Results on four compounds are retold here after ChEMBL document CHEMBL4411331, “6-Amino-3-methylpyrimidinones as Potent, Selective, and Orally Efficacious SHP2 Inhibitors” (J Med Chem, 2019).

As usually defined, the Papp A→B is the apparent permeability from the apical to the basolateral side of a cell layer. Usually half-life stands for the time needed for the level to fall by half in the phase considered. Low readings indicate fast loss, high ones slow loss. For orientation: bioavailability means the share of a dose that reaches the circulation, judged against a reference dose that is usually intravenous. A word on the solubility: it is how much of the substance goes into solution per volume. What is called clearance is the rate of elimination divided by the concentration.

≈ marks a conversion by molar mass, not a printed value. Bounds are passed on as bounds.

The nature of data set [1]: Apparent permeability across apical to basolateral side in human Caco2 cells. The format is ADME, cell-based. The following applies: Caco-2. A general note: Caco-2 cells form a polarised layer with tight junctions and transporters.
Data set [2] in a line: Intrinsic clearance in rat liver microsomes. The format is ADME, Microsome. The following applies: read-out: CLH. Background: Microsomes from liver hold many membrane-bound enzymes, among them those of drug oxidation.
Data set [3] in a line: Half life in rat liver microsomes. The format is ADME, Microsome.
A short description of data set [4]: Dose normalized AUC in rat at 1 mg/kg, po. The data set is classed as ADME, organism-based. The following applies: in vivo.
Data set [5] can be described thus: Oral bioavailability in rat at 1 mg/kg. Conditions: in vivo. The data set is classed as ADME, organism-based.
Data set [6] in a line: Intrinsic clearance in mouse liver microsomes. The data set is classed as ADME, Microsome. The following applies: read-out: CLH.
Data set [7] can be described thus: Half life in mouse liver microsomes. The data set is classed as ADME, Microsome.
Data set [8] is described as follows: Aqueous solubility of the compound in 6.8 pH buffer. The format is physicochemical. Conditions: pH 6.8 buffer.
Data set [9] can be described thus: Drug uptake in human Detroit 562 cells xenografted NU/NU mouse at 20 to 80 mg/kg, po BID. Conditions: in vivo. The data set is classed as ADME, organism-based. The procedure, abridged:
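Detroit-562 xenografts (5 x 10^5 cells subcutaneously in 50% matrigel/HBSS) were grown in female athymic NU/NU mice. At about 300 mm3 the mice were dosed by oral gavage, with 0.5% methylcellulose/0.1% Tween 80 as the vehicle control. Mice were euthanized at set times, and plasma and tumor fragments were collected for compound concentration.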
(In general: Xenograft models place foreign cells or tissue in a host animal.)

Data set [10] can be described thus: Clearance in rat. The data set is classed as ADME. Conditions: in vivo.
Data set [11] can be described thus: Half life in rat. The data set is classed as ADME. Conditions: in vivo.
A short description of data set [12]: Permeability in human Caco2 cells. The following applies: Caco-2, read-out: permeability. The format is ADME, cell-based.
Data set [13] in a line: Oral bioavailability in rat at 6 mg/kg. Conditions: in vivo. The format is ADME, organism-based.
Data set [14] can be described thus: Dose normalized AUC in rat at 6 mg/kg, po. The data set is classed as ADME, organism-based. The following applies: in vivo.

As for `C[C@@H]1OCC2(CCN(c3nc(N)c(Sc4cccnc4C(F)(F)F)c(=O)n3C)CC2)[C@@H]1N`, in data set [1], the Papp A→B amounted to 1.02 ×10⁻⁶ cm/s. Further, the microsomal CLint in data set [2] and in data set [6] was 7.9 to 11.1 µL/min/mg in each case. The half-life in data set [3] was above 2 h; in data set [7], above 2 h; in data set [11], 10.9 h. The AUC/dose in [4] was 0.45 µM·h. This compound showed a bioavailability in data set [5] of 29%. Besides, the concentration in solution in data set [8] (solubility) was 980 µM (≈ 461 µg/mL). In addition, the Drug uptake entry in [9] is listed as “Dose-dependent effect”. Besides, the clearance in data set [10] was 21 mL/min/kg.

In the case of `Cn1c(N2CCC(C)(CN)CC2)nc(N)c(Sc2cccc(Cl)c2Cl)c1=O`, the Papp in data set [12] turned out to be 2.5 ×10⁻⁶ cm/s. The amount in solution in data set [8] (solubility) came to 250 µM (≈ 107 µg/mL).

Take `C[C@@H]1OCC2(CCN(c3nc(N)c(Sc4cccc(Cl)c4Cl)c(=O)n3C)CC2)[C@@H]1N`: in data set [1], the Papp A→B is 6.8 ×10⁻⁶ cm/s. Moreover, the microsomal CLint in data set [2] was determined as 39.3 µL/min/mg. Besides, the half-life in [3] is 0.617 h. The compound also returned an AUC/dose in [4] of 0.95 µM·h. The same compound came in with a bioavailability in data set [5] of 38%.

With `C[C@H]1C[C@@H](N)C2(CCN(c3nc(N)c(Sc4cccnc4C(F)(F)F)c(=O)n3C)CC2)C1`, the Papp A→B in data set [1] is below 0.5 ×10⁻⁶ cm/s. The microsomal CLint in data set [2] stood at 3.4 µL/min/mg. Further, in data set [3], the half-life was 6.6 h. Besides, the bioavailability in data set [13] worked out at 1%. This compound showed an AUC/dose in data set [14] of 0.03 µM·h.
